Results from ChEMBL document CHEMBL1129609, “Synthesis and antiviral activity evaluation of some new aminoadamantane derivatives. 2” (1996).
In brackets after ≈: the same amount, converted by molar mass.

Tests used:
Human alphaherpesvirus 3 [1] = assay: Antiviral activity against TK-VZV virus infected HEL cell lines.; assay type: functional
Outline: (§1)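 Vero (African green monkey kidney), HeLa (human epithelial) or HEL (human embryonic lung) cell monolayers infected with the virus. Readout is the minimum inhibitory concentration that reduces virus-induced cytopathicity by 50%. Values are averages of at least two separate experiments.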

HEF = assay: Effects on cell morphology of HEF cell lines.; assay type: functional; settings: Homo sapiens
Outline: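 Human embryonic skin-muscle fibroblasts were examined under the microscope for changes in normal cell morphology. The value is the minimum concentration causing a microscopically detectable alteration, averaged from at least two separate experiments.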

Semliki Forest virus = assay: Antiviral activity against Semliki forest virus infected Vero cell lines.; assay type: functional; outline: as §1
Human alphaherpesvirus 2 = assay: Antiviral activity against HSV-2 virus infected HEF cell lines.; assay type: functional
Outline: (§2)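 Human embryonic fibroblasts, from embryonic lung or embryonic skin-muscle, infected with the virus. Endpoint is the minimum inhibitory concentration that reduces virus-induced cytopathicity by 50%. Values are averages of at least two separate experiments.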

HEL = assay: Inhibition of HEL cell proliferation.; assay type: functional; settings: Homo sapiens
Outline: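 Human embryonic lung fibroblasts were used for the proliferation assay. The value is the concentration that reduces cell proliferation by 50%, averaged from at least two separate experiments.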

Coxsackievirus B4 [2] = assay: Antiviral activity against Coxsackie B4 virus infected vero cell lines.; assay type: functional; settings: Enterovirus B; outline: as §1
[3] = tested on: Human immunodeficiency virus 2; assay: Antiviral activity against HIV-2 virus infected CEM cell lines.; assay type: functional, CCRF-CEM
[4] = tested on: Vesicular stomatitis virus; assay: Antiviral activity against vesicular stomatitis virus infected HeLa cell lines.; assay type: functional; outline: as §1
Human alphaherpesvirus 1 [5] = assay: Antiviral activity against HSV-1 virus infected HEF cell lines.; assay type: functional; outline: as §2
Sindbis virus = assay: Antiviral activity against sindbis virus infected Vero cell lines.; assay type: functional; outline: as §1
Human alphaherpesvirus 3 [6] = assay: Antiviral activity against TK+VZV virus infected HEL cell lines.; assay type: functional; outline: as §1
MDCK [7] = assay: Antiviral activity of compound was tested against morphology virus infec+ted MDCK cell lines.; assay type: functional; settings: Canis lupus familiaris
Human respirovirus 3 = assay: Antiviral activity against parainfluenza 3 virus infected Vero cell lines.; assay type: functional; outline: as §1
[8] = tested on: Mammalian orthoreovirus 1; assay: Antiviral activity against Reo 1 virus infected vero cell lines.; assay type: functional; outline: as §1
Influenza B virus = assay: Antiviral activity against influenza B virus infected MDCK cell lines.; assay type: functional
MDCK [9] = assay: Antiviral activity tested against influenza A,H1N1 virus infected MDCK cell lines.; assay type: functional; settings: Canis lupus familiaris
Human alphaherpesvirus 1 [10] = assay: Antiviral activity against TK-HSV-1 virus infected HEF cell lines.; assay type: functional; outline: as §2
[11] = tested on: Human immunodeficiency virus 1; assay: Antiviral activity against HIV-1 virus infected CEM cell lines.; assay type: functional, CCRF-CEM
Vaccinia virus = assay: Antiviral activity against vaccinia virus infected HEF cell lines.; assay type: functional; settings: Orthopoxvirus vaccinia; outline: as §2
Vero = assay: Effects on cell morphology of Vero cell lines.; assay type: functional; settings: Chlorocebus sabaeus
Outline: (§3)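 HeLa (human epithelial) or Vero (African green monkey kidney) cells were examined under the microscope for changes in normal morphology. The value is the minimum concentration causing a detectable alteration, averaged from at least two separate experiments.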

Human betaherpesvirus 5 = assay: Antiviral activity against HCMV virus infected HEL cell lines.; assay type: functional; outline: as §1
[12] = Antiviral activity against influenza A,H2N2 virus infected MDCK cell lines.; assay type: functional
CCRF-CEM = assay: Cytotoxicity against CEM cell lines.; assay type: functional; settings: Homo sapiens
Coxsackievirus B4 [13] = assay: Antiviral activity against Coxsackie B4 virus infected HeLa cell lines.; assay type: functional; settings: Enterovirus B; outline: as §1
Enterovirus C = assay: Antiviral activity against polio 1 virus infected HeLa cell lines.; assay type: functional; outline: as §1
[14] = tested on: Vesicular stomatitis virus; assay: Antiviral activity against vesicular stomatitis virus infected HEF cell lines.; assay type: functional; outline: as §2
HeLa = assay: Effects on cell morphology of HeLa cell lines.; assay type: functional; settings: Homo sapiens; outline: as §3
[15] = Antiviral activity against influenza A,H3N2 virus infected MDCK cell lines.; assay type: functional

Compound | MIC50 (Human alphaherpesvirus 3 [1]) | MIC50 (HEF) | MIC50 (Semliki Forest virus) | MIC50 (Human alphaherpesvirus 2) | MIC50 (HEL) | MIC50 (Coxsackievirus B4 [2]) | MIC50 [3] | MIC50 [4] | MIC50 (Human alphaherpesvirus 1 [5]) | MIC50 (Sindbis virus) | MIC50 (Human alphaherpesvirus 3 [6]) | MIC50 (MDCK [7]) | MIC50 (Human respirovirus 3) | MIC50 [8] | MIC50 (Influenza B virus) | MIC50 (MDCK [9]) | MIC50 (Human alphaherpesvirus 1 [10]) | MIC50 [11] | MIC50 (Vaccinia virus) | MIC50 (Vero) | other results
C1CCC2(CC1)CCCN2CC12CC3CC(CC(C3)C1)C2 | 20 µg/mL (≈ 69.6 µM) | 100 µg/mL (≈ 348 µM) | > 100 µg/mL | > 40 µg/mL | > 50 µg/mL | > 100 µg/mL | > 20 µg/mL | 100 µg/mL (≈ 348 µM) | > 40 µg/mL | > 100 µg/mL | 30 µg/mL (≈ 104 µM) | > 250 µg/mL | > 100 µg/mL | > 100 µg/mL | > 100 µg/mL | > 150 µg/mL | > 40 µg/mL | > 20 µg/mL | > 40 µg/mL | > 200 µg/mL | MIC50 (Human betaherpesvirus 5): > 50 µg/mL; MIC50 [12]: > 100 µg/mL; MIC50 (CCRF-CEM): 33 µg/mL (≈ 115 µM); MIC50 (Coxsackievirus B4 [13]): > 100 µg/mL; MIC50 (Enterovirus C): > 100 µg/mL; MIC50 [14]: > 40 µg/mL; MIC50 (HeLa): 200 µg/mL (≈ 696 µM); MIC50 [15]: > 100 µg/mL
NC1(C23CC4CC(CC(C4)C2)C3)CCCC1 | > 20 µg/mL | 40 µg/mL (≈ 182 µM) | > 10 µg/mL | > 10 µg/mL | > 50 µg/mL | > 10 µg/mL | > 8 µg/mL | > 40 µg/mL | > 10 µg/mL | > 10 µg/mL | > 20 µg/mL | > 250 µg/mL | > 10 µg/mL | > 10 µg/mL | 20 µg/mL (≈ 91.2 µM) | > 64 µg/mL | > 10 µg/mL | > 8 µg/mL | > 10 µg/mL | > 400 µg/mL | MIC50 (Human betaherpesvirus 5): > 20 µg/mL; MIC50 [12]: 2.5 µg/mL (≈ 11.4 µM); MIC50 (CCRF-CEM): 18 µg/mL (≈ 82.1 µM); MIC50 (Coxsackievirus B4 [13]): > 40 µg/mL; MIC50 (Enterovirus C): > 40 µg/mL; MIC50 [14]: > 10 µg/mL; MIC50 (HeLa): 100 µg/mL (≈ 456 µM); MIC50 [15]: 6 µg/mL (≈ 27.4 µM)
